# ChEMBL document CHEMBL5032510, “Identification of Novel Fused Heteroaromatics-Based MALT1 Inhibitors by High-Throughput Screening to Treat B Cell Lymphoma” (J Med Chem, 2021)
# Key:
# [1] = MRT (0 to t) in CD-1 mouse at 1 mg/kg, iv by LC-MS/MS analysis; type: ADME, organism-based; details: in vivo
# Summary of the method: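 Male ICR (CD-1) mice (n = 9). Compound formulated in 5% DMSO + 5% Tween-80 in 90% saline and dosed 10 mg/kg po, 1 mg/kg ip or 1 mg/kg iv. Blood drawn from the jugular vein at set time points and held on ice. Plasma separated by centrifugation and stored at −80 °C before parameter derivation.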
# [2] = Toxicity in NCG mouse xenografted with human TMD8 cells assessed as diarrhea at 30 mg/kg/day, ip measured for 13 days; details: in vivo, 312 h
# [3] = test system: TMD8; experiment: Induction of apoptosis in human TMD8 cells assessed as dead cells at 10 uM measured after 24 hrs by Annexin V-FITC/ Propidium iodide staining based flow cytometry (reference value: 0%); type: functional
# [4] = Drug concentration in tumor of NCG mouse xenografted with human TMD8 cells at 30 mg/kg/day, ip measured after 13 days; type: ADME, organism-based, Neoplasm; details: time 13 day, read-out: Drug uptake
# Summary of the method: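 TMD8 cells (5 × 10⁶) were implanted subcutaneously into the right flank of 6-week-old female NCG mice. At day 10, when tumors were palpable, mice were randomized into groups of eight. Dosing was ip at 30 mg/kg for 13 consecutive days; controls received HPBCD (20% PEG 400) ip. TGI was based on mean tumor weight of treated versus control groups. Intratumoral drug level was measured after 13 days of dosing.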
# [5] = Cmax in CD-1 mouse at 10 mg/kg, po by LC-MS/MS analysis; type: ADME, organism-based; set-up: route oral, dose 10 mg/kg; details: in vivo
# Summary of the method: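 Compound formulated in 5% DMSO + 5% Tween-80 in 90% saline and given to male ICR (CD-1) mice (n = 9) at 10 mg/kg po, 1 mg/kg ip or 1 mg/kg iv. Blood was drawn via the jugular vein at set time points and held on ice. Plasma was separated by centrifugation and stored at −80 °C before PK parameters were derived.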
# [6] = Induction of apoptosis in human HBL1 cells assessed as dead cells at 2 uM measured after 24 hrs by Annexin V-FITC/ Propidium iodide staining based flow cytometry (reference value: 2.32%); type: functional
# [7] = test system: OCI-Ly1; experiment: Antiproliferative activity against human OCI-Ly1 cells assessed as inhibition of cell growth incubated for 72 hrs by Celltiter-Glo luminescent assay; type: functional
# Summary of the method: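 Exponentially growing cells were seeded at 1 × 10⁴ per 100 μL. HBL-1 and TMD8 were kept in RPMI with 10% FBS, 2 mM glutamine and 10 mM HEPES; OCI-LY1 in Iscove's medium with 20% FBS; all at 37 °C and 5% CO2. Cells were exposed to DMSO or 2-fold serial dilutions from 100 μM for 72 h, in triplicate on one plate. CellTiter-Glo luminescence was read after 1 h. Growth inhibition was calculated against control, accounting for initial cell number, and GI50 was fitted.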
# [8] = test system: OCI-Ly1; experiment: Induction of apoptosis in human OCI-Ly1 cells assessed as viable cells at 5 uM measured after 24 hrs by Annexin V-FITC/ Propidium iodide staining based flow cytometry (reference value: 97.8%); type: functional; details: read-out: Activity
# [9] = Induction of apoptosis in human HBL1 cells assessed as dead cells at 10 uM measured after 24 hrs by Annexin V-FITC/ Propidium iodide staining based flow cytometry (reference value: 2.32%); type: functional
# [10] = test system: TMD8; experiment: Induction of apoptosis in human TMD8 cells assessed as increase in cleaved PARP level measured after 12 hrs by Western blot analysis; type: functional, cell-based
# Summary of the method: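 HBL1, TMD8 or OCI-LY1 cells were exposed to DMSO or compound for 12 h. Cleaved PARP and caspase-3 were probed by western blot with HRP-conjugated secondary antibodies and chemiluminescent detection. Each lane held 20−75 μg total protein.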
# [11] = test system: TMD8; experiment: Antitumor activity against human TMD8 cells xenografted in NCG mouse assessed as tumor growth inhibition at 30 mg/kg/day, ip measured every 2 days for 13 days by caliper method relative to control; type: functional; details: 312 h, time 13 day, read-out: TGI
smiles,measurement,setting,value
COc1ccc(OC)c(NC(=O)c2sc(=S)n(-c3ccc(C(F)(F)F)cc3)c2NC(=O)CCl)c1,MRT last,[1],5.66 h
same,Activity,[2],Non-Toxic
same,Activity,[3],0.625%
same,concentration at 312 h,[4],1130 ng/g
same,Cmax,[5],1530 ng/mL
same,Activity,[6],1.94%
same,GI50,[7],10.7 µM
same,viability at 5 µM,[8],97.4%
same,Activity,[9],1.04%
same,Activity,[10],Dose-Dependent Effect
same,inhibition in vivo at 30 mg/kg/day,[11],31%
